Calls of active or inactive are those of the source. The calls are words filed in the database; no cut-off is given here.
Columns and labels:
[1] = Drug localization in mitochondria of human U87 cells at 20 uM incubated for 45 mins by Mitotracker staining-based confocal fluorescence microscopy; format: ADME; settings: u-87mg atcc, 0.75 h
In short: (§1)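 U87 cells seeded at 10 000/well in imaging chambers and left overnight. Exposed to 20 μM compound in FluoroBrite DMEM for 45 min at 37 °C, then washed with HBSS. Stained 15 min with LysoTracker (1:10 000) or MitoTracker (1:15 000), plus NucBlue nuclear stain. Imaged live by confocal microscopy at 60×, dye excited at 633 nm. Colocalization scored by Pearson's correlation coefficient.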

[2] = Drug localization in lysosome of human U87 cells at 20 uM incubated for 45 mins by Lysotracker staining-based confocal fluorescence microscopy; format: ADME; settings: u-87mg atcc, 0.75 h; in short: as §1
U-87 MG [3] = test: Cytotoxicity against human U87 cells assessed as reduction in cell viability incubated for 72 hrs by AlamarBlue assay; format: functional, cell-based, U-87MG ATCC
U-87 MG [4] = test: Antitumor activity against luciferase and RFP reporter expressing human U87 cells xenografted in Fox1nu mouse assessed as decrease in tumor burden at 10 mg/kg, iv administered at day 4 and day 8 post inoculation and six injections weekly measured after 5 weeks by bioluminescence imaging analysis; format: functional, organism-based; settings: U-87MG ATCC
[5] = Toxicity in […] mouse xenografted with luciferase and RFP reporter expressing human U87 cells assessed as effect on body weight at 10 mg/kg, iv administered at day 4 and day 8 post inoculation and six injections weekly measured after 5 weeks; format: organism-based; settings: in vivo, 840 h
U-87 MG [6] = test: Antitumor activity against luciferase and RFP reporter expressing human U87 cells xenografted in Fox1nu mouse assessed as decrease in tumor size at 10 mg/kg, iv administered at day 4 and day 8 post inoculation and six injections weekly measured after 5 weeks by bioluminescence imaging analysis; format: functional, organism-based; settings: U-87MG ATCC
[7] = Half life in mouse serum; format: ADME, cell-free

| SMILES | Drug uptake [1] | Drug uptake [2] | IC50 (U-87 MG [3]) [µM] | Activity (U-87 MG [4]) | Activity [5] | Activity (U-87 MG [6]) | half-life [7] [min] |
| --- | --- | --- | --- | --- | --- | --- | --- |
| CC1(C)C(/C=C/C2=C(Cl)C(=C/C=C3/N(CCCCCC(=O)O)c4ccccc4C3(C)C)/CCC2)=[N+](CCCCS(=O)(=O)O)c2ccccc21.[Cl-] | Active | Active | – | – | – | – | – |
| Nc1ccn([C@@H]2O[C@H](CO)[C@@H](O)C2(F)F)c(=O)n1 [GEMCITABINE] | – | – | 0.0082 | Active | Non-Toxic | inactive | – |
| CCCN1/C(=C/C=C2\CCCC(/C=C/C3=[N+](CCC)c4ccccc4C3(C)C)=C2Cl)C(C)(C)c2ccccc21.[Cl-] | Active | Active | 7.1 | – | – | – | – |
| CCCN1/C(=C/C=C2\CCCC(/C=C/C3=[N+](CCC)c4ccccc4C3(C)C)=C2SCCC(=O)Nc2ccn([C@@H]3O[C@H](CO)[C@@H](O)C3(F)F)c(=O)n2)C(C)(C)c2ccccc21.[Cl-] | Active | Active | – | – | – | – | – |
| CC1(C)C(/C=C/C2=C(Cl)C(=C/C=C3/N(CCCCCC(=O)O)c4ccccc4C3(C)C)/CCC2)=[N+](CCCCCC(=O)O)c2ccccc21.[Cl-] | Active | Active | – | – | – | – | 36 |
| O=C(CCS)Nc1ccn([C@@H]2O[C@H](CO)[C@@H](O)C2(F)F)c(=O)n1 | – | – | 0.011 | – | – | – | – |

Source: ChEMBL document CHEMBL4321807, “Cyanine-Gemcitabine Conjugates as Targeted Theranostic Agents for Glioblastoma Tumor Cells” (J Med Chem, 2019)
